By IC50 is commonly meant the concentration that gives 50% inhibition.

The source made the active and inactive calls. The rule behind the calls is not given here.

In one experiment the test system is PC-3. Nature of the experiment: Cytotoxicity against human PC3 cell line by MTT assay after 72 hrs. As to conditions: PC-3, 72 h. Type of experiment: functional, cell-based. The method in brief: (§1)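 MTT growth-inhibition assay in prostate cancer cells. Cells were exposed to compounds for 72 h. IC50 was taken from the dose–response data.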
The subject of experiment [1] is LNCaP. Nature of the experiment: Cytotoxicity against human LnCaP cell line by MTT assay after 72 hrs. The experiment is classed as functional, cell-based. The method in brief:
as §1
(Tetrazolium dyes change colour on reduction, which living cells bring about.)

Experiment [2] has as its system LNCaP. In words: Induction of apoptosis in LnCaP cells assessed as PARP cleavage by Western blot analysis. The experiment is classed as functional, cell-based. The note with it: Homo sapiens. Background: Immunoblotting shows a protein as a band on a membrane.
Experiment [3] has as its target T1, Proteasome Macropain subunit MB1 (Homo sapiens, UniProt P28074).
T1 sequence (P28074 whole entry): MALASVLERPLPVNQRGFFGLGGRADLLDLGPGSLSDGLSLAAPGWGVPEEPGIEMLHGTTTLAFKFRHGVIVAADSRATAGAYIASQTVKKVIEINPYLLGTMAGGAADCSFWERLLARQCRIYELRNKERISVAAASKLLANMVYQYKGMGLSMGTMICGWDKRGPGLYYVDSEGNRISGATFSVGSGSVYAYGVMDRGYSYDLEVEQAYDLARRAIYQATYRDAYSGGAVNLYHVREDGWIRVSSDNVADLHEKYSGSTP
In words: Inhibition of chymotrypsin-like activity of proteasome in intact LnCaP cells. Type of experiment: cell-based. In outline: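 Intact LNCaP cells were treated, then whole-cell extracts were assayed for proteasome chymotrypsin-like activity. CuCl2 alone served as control. IC50 values were derived.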

The subject of experiment [4] is LNCaP. In words: Inhibition in LnCaP cell line growth by ELISA apoptosis assay upto 20 uM. The note with it: Homo sapiens. The experiment is classed as functional, cell-based. The method in brief: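 Apoptotic cell death in LNCaP cells measured by histone/DNA ELISA. Cells were treated for 72 h at 10 and 20 µM and compared with a control.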
For experiment [5], the system named is LNCaP. In words: Induction of apoptosis in LnCaP cells measured by hydrogen peroxide assay. The experiment is classed as functional, cell-based. The note with it: Homo sapiens. The method in brief: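 LNCaP cells were treated for 24 h at 4, 7 and 10 µM. H2O2 was then measured with the Amplex Red hydrogen peroxide kit at time points from 1 to 6 h. Absorbance was normalized to control.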

Consider `O=C(N/N=C/c1ccc2ccccc2n1)c1ccccc1O`, for which the IC50 is 31 µM in the experiment on PC-3 and 20 µM in the experiment on LNCaP [1].
Taken in the same sequence, the figures for `O=C(N/N=C/c1ccc2ccccc2n1)c1ccccc1` were 25 µM and 20 µM.
As to `NC(=S)N/N=C/c1ccc2ccccc2n1`, the result in the experiment with LNCaP [2] was Active. Further, the results for the IC50 (in experiment [3]; with PC-3; in the experiment with LNCaP [1]) were at least 10 µM, 21 µM and 16 µM, respectively. Besides, the Activity result in the experiment with LNCaP [4] is “Dose-dependent effect”. Also, in the experiment with LNCaP [5], the result was inactive.
